Test results reported in ChEMBL document CHEMBL1138866, “Antitubercular nucleosides that inhibit siderophore biosynthesis: SAR of the glycosyl domain” (J Med Chem, 2006).
≈ marks a conversion by molar mass, not a printed value.

Columns and labels:
[1] = target: T1, Salicyl-AMP ligase / salicyl-S-ArCP synthetase (Mycobacterium tuberculosis, UniProt P71716); assay: Inhibition of Mycobacterium tuberculosis MbtA by [32P]PPi-ATP exchange assay; conditions: read-out: Ki app
T1 sequence (P71716 whole entry): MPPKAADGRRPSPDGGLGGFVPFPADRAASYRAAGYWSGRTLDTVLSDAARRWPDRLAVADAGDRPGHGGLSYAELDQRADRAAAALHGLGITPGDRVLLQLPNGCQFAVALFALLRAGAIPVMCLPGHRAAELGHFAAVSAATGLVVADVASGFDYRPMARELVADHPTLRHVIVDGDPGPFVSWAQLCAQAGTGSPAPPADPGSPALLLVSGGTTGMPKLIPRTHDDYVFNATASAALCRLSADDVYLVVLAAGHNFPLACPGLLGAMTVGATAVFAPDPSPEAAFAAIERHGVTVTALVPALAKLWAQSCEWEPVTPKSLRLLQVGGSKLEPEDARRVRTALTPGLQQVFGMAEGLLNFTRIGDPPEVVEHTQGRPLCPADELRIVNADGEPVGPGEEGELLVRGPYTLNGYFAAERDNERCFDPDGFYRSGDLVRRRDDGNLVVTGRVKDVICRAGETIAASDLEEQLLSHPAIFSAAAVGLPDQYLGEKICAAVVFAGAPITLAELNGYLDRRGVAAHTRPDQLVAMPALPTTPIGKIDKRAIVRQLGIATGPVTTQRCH
Outline: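 Native MbtA (His6-SUMO tag removed), 7 nM, with 250 μM salicylic acid, 10 mM ATP and 1 mM PPi in 75 mM Tris-HCl pH 7.5, 10 mM MgCl2, 2 mM DTT. Inhibitor in DMSO preincubated 10 min at 23 °C, then [32P]PPi added and run 20 min at 37 °C. Charcoal-bound γ-[32P]ATP counted; duplicate data fit to Morrison equation ([E] 7.0 nM) for KIapp.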

[2] = tested on: Mycobacterium tuberculosis; assay: Antitubercular activity against Mycobacterium tuberculosis H37Rv; format: functional
Outline: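 Broth microdilution in iron-deficient GAST, in quadruplicate, with drugs from DMSO stocks and DMSO-treated control wells. Initial density 10^4–10^5 cells/assay, 37 °C, OD620 read at 10 and 14 days. MIC99 is the concentration giving complete growth inhibition.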

[3] = tested on: Yersinia pseudotuberculosis; assay: Inhibitory activity against Yersinia pseudotuberculosis ATCC 6902; format: functional
Outline: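 Broth microdilution in triplicate in desferrated BHI (Chelex-treated plus 200 μM 2,2′-dipyridyl), with or without 150 μM FeCl3 for iron-rich conditions. Initial density 10^3–10^4 cells/well, compounds up to 100 μM, 1% DMSO control. Grown 24 h at 37 °C with shaking; OD600 read; MIC99.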

Row | Structure (SMILES) | Ki [1] [nM] | MIC99 [2] [µM] | MIC99 [3] [µM]
1 | Nc1ncnc2ncn([C@@H]3C[C@H](COS(=O)(=O)NC(=O)c4ccccc4O)[C@@H](O)[C@H]3O)c12 | 2.3 | 1.56 (≈ 0.725 µg/mL) | > 100
2 | Nc1ncnc2ncn([C@@H]3O[C@H](CNS(=O)(=O)NC(=O)c4ccccc4O)[C@@H](O)[C@H]3O)c12 | 3.7 | 0.19 (≈ 0.0884 µg/mL) | 
3 | Nc1ncnc2ncn([C@@H]3O[C@H](COS(=O)(=O)NC(=O)c4ccccc4O)[C@@H](O)[C@H]3O)c12 |  | 0.29 (≈ 0.135 µg/mL) | 20 (≈ 9.33 µg/mL)
4 | Nc1ncnc2ncn(COCCOS(=O)(=O)NC(=O)c3ccccc3O)c12 | 16700 | > 200 | > 100
5 | Nc1ncnc2ncn([C@H]3C=C[C@@H](COS(=O)(=O)NC(=O)c4ccccc4O)C3)c12 | 830 | > 200 | > 100
6 | Nc1ncnc2ncn([C@H]3CC[C@@H](COS(=O)(=O)NC(=O)c4ccccc4O)C3)c12 | 61 | > 200 | 
7 | Nc1ncnc2ncn([C@@H]3O[C@H](COS(=O)(=O)NC(=O)c4ccccc4O)C[C@H]3O)c12 | 3.2 | 1.56 (≈ 0.703 µg/mL) | 80 (≈ 36 µg/mL)
8 | Nc1ncnc2ncn([C@H]3C[C@H](O)[C@@H](COS(=O)(=O)NC(=O)c4ccccc4O)O3)c12 | 3.5 |  | 
9 | NNC(=O)c1ccncc1 [ISONIAZID] |  | 0.18 (≈ 0.0247 µg/mL) | 
